# UPR XBP1 act: adaptive UPR (XBP1) activation; activation, % at 20 µM; 330,000 compounds, 0.33% hits; AID 463104; CHO-XBP1 luciferase reporter, IRE1-XBP1 UPR activation, luminescence; percent of tunicamycin response, DMSO as zero;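 active means versus positive control, 20 µM dose yields 30% or more activation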;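 further: 100% = tunicamycin at 10 µg/mL and 0% = DMSO only wells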
#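 Signal: luciferase luminescence; Assay system: CHO-XBP1 luciferase reporter cells; Amount: one thousand reporter cells per well; Dosing: 20 µM single concentration, DMSO 1%; Benchmarks: high control tunicamycin 10 µg/mL final, low control DMSO vehicle only; Schedule: 6 h compound exposure at 37 °C, 5% CO2; Evaluation: percent activation relative to tunicamycin reference.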
# Mdm2 MdmX PPI: disrupts the human Mdm2-MdmX interaction. O15151+Q00987. SaOS-2 split-luciferase Mdm2/MdmX complementation, luminescence. inhibition, % at 8 µM. 330,000 compounds, 3% hits;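 active means inhibition of at least 50% at 8 µM in the primary screen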
# CSC inhib: cancer stem cell inhibition | cancer stem cell-like cells viability, luminescence | inhibition, % at 7.5 µM | 300,000 compounds, 1.1% hits; in the data active means inhibition above about 75%; tested in HMLE shEcad cells
# Beta apoptosis: blocks beta cell apoptosis; INS-1E cytokine-induced death, ATP luminescence, 48 h; percent of positive-control rescue, neutral wells zero; protection from apoptosis, % (test concentration not listed); 300,000 compounds, 0.8% hits; AID 435005;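 active means Every replicate reaches about 75%, or at least half do and their mean reaches it too, limit read from the data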;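 further: 0% = cytokine-treated negative control wells and 100% = positive control rescue; higher means more ATP so stronger rescue from cytokine killing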
# CHOP UPR activ: apoptotic UPR (CHOP) activation; CHO-CHOP luciferase reporter, luminescence; percent of tunicamycin response over DMSO baseline; activation, % at 10 µM; 330,000 compounds, 0.34% hits;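 active means at 10 µM dose, activation of 40% or more, normalized to positive control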;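 further: 100% = tunicamycin at 10 µg/mL and 0% = DMSO alone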
#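 Test system: CHO-CHOP cells, stable luciferase reporter of PERK-eIF2a-CHOP signalling | Quantity: 500 CHO-CHOP cells per well | Buffer or medium: F12 plus 10% serum | Compound dosing: 10 µM single point, 0.5% DMSO | Schedule: 6 h compound treatment, 37 °C | Signal: Luciferase luminescence | Control set: Tunicamycin high control, DMSO low control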
# T cruzi inh: blocks replication of Trypanosoma cruzi | 300,000 compounds, 1.4% hits | T. cruzi beta-gal in NIH3T3, luminescence, 90 h | inhibition, % (concentration not given with the values);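 active means mean inhibition across valid replicates above about 55%, limit read from the data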;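 further: signal also drops with host cell toxicity which is not excluded here; 0% = plate median of DMSO wells and 100% = zero luminescence signal; higher percent means less beta-gal luminescence so fewer parasites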
#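 compound dosing = single 50 nL compound addition per well in DMSO | material = NIH/3T3 host cells with β-galactosidase reporter T. cruzi | input = 5,000 host fibroblasts per well | timing = ≥90 h infection period, 3 h prior cell attachment | read-out basis = percent inhibition of parasite-derived β-gal signal | detection = GalScreen β-gal luminescence, detergent lysis, 60 min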
# * hit, by the source's call; · = no result shown. This is a sample that favours compounds with a hit; in the whole collection about 5% have one here.
SMILES,UPR XBP1 act,Mdm2 MdmX PPI,CSC inhib,Beta apoptosis,CHOP UPR activ,T cruzi inh
CCOC(=O)c1c(NC(=O)Cc2ccccc2)sc2c1CC(C)(C)NC2(C)C,3,36,11,-11,0,29
Cc1ccc(CCNC(=O)c2cc(-c3ccncc3)nc3ccccc23)cc1,-2,15,·,1,-1,30
C=C1N(C)c2cc([N+](=O)[O-])c(N)cc2C1(C)C,-1,-1,2,9,-2,68*
COc1cccc(-c2cc(C(=O)N3CCN(C(=O)c4ccco4)CC3)on2)c1,-2,10,1,-2,0,2
COc1ccc(-c2cc(C3CCN(Cc4cccc(C(F)(F)F)c4)CC3)[nH]n2)cc1,-1,10,55,14,-4,62*
O=c1cc(CSc2ccc(Cl)cc2)nc(-c2ccccc2)[nH]1,1,13,-14,2,1,-24
Cc1ccc(S(=O)(=O)c2c(C)nn(C(C)(C)C)c2OC(=O)c2cccs2)cc1,-5,42,84*,-11,1,2
Fc1ccc(COc2ccc(Br)cc2CNCc2ccncc2)cc1,0,0,·,0,0,71*
CCC1CCCCN1C(=O)CSc1nnc(-c2c[nH]c3ccccc23)o1 (centres undefined),1,-15,18,-7,0,13
Cc1nc2c(C(=O)NCc3ccco3)cnn2c(C)c1Cc1ccc(F)cc1Cl,-2,20,1,6,-1,74*
CCOc1ccc(N(C)S(=O)(=O)c2ccc(C)c(C(=O)OCC(=O)c3c[nH]c4ccccc34)c2)cc1,-1,32,17,75*,-1,35
COc1cc(CNC2CCCc3ccccc32)cc(OC)c1OC (centres undefined),-2,-20,-15,-2,0,-19
COc1ccc(-c2nn(-c3ccccc3)cc2CNC(=O)c2cccc([N+](=O)[O-])c2)cc1,-2,11,-6,24,1,66*
Fc1ccc2[nH]c3c(Cl)ncnc3c2c1,0,-8,-11,1,2,-20
CCn1nc(C)c(CN2CCCC(C(=O)c3cccc(OC(C)C)c3)C2)c1C (centres undefined),-2,33,3,25,-2,65*
CCCc1cc(=O)oc2c3c(c4c(c12)OC(C)(C)C=C4)OC(C)C(C)C3O (centres undefined),-6,34,-9,17,-1,55*
CCc1cc(Cn2nc(-c3ccccc3)cc2C(=O)NCC2CC2)on1,2,28,-10,-4,-1,3
COc1ccc2c(c1)c(=O)oc1cc(OCC(=O)NC3CCCCC3)ccc12,4,12,-3,2,0,18
Cc1ccc2nc(SC(C(=O)c3ccccc3)c3ccccc3)nc(C)c2c1 (centres undefined),-2,-13,17,-4,-1,28
CCCCCCCCn1c(N2CCN(c3cccc(Cl)c3)CC2)nc2c1c(=O)[nH]c(=O)n2C,1,9,-10,12,2,55*
S=c1sc2c(Cl)ncnc2n1-c1ccccc1,·,·,·,·,·,59*
C/C(=N\Nc1cccc([N+](=O)[O-])c1)c1cc(F)ccc1O,3,-49,36,10,4,7
O=C1C2CC=CCC2C(=O)N1c1ccc(NCCc2ccccc2)c([N+](=O)[O-])c1 (centres undefined),0,-4,80*,-11,4,20
CC(=O)Nc1ccc(NS(=O)(=O)c2ccc(-c3cnc(C4CC4)o3)cc2)cc1,-3,43,·,·,3,15
Cc1ccc(-c2nnn3c2nc(Cl)c2ccccc23)cc1,·,·,·,·,·,-11
SMILES,UPR XBP1 act,Mdm2 MdmX PPI,CSC inhib,Beta apoptosis,CHOP UPR activ,T cruzi inh
CCCCNc1c(-c2ccc(SC(C)CC)c(OC)c2)nc2ccc(Cl)cn12 (centres undefined),-2,23,56,11,1,·
CCOC(=O)c1sc2nc(CSc3ccccc3)nc(N3CCC(C(N)=O)CC3)c2c1C,-3,30,39,-4,1,59*
Cc1cc(C(=O)COC(=O)Cc2n[nH]c(=O)c3ccccc23)c(C)n1-c1ccc2c(c1)OCCO2,-5,22,9,-2,0,69*
COc1cc(C=C(c2nc3ccccc3s2)c2nc3ccccc3s2)ccc1O,1,17,94*,-2,2,35
CCN(Cc1ccccc1)C(c1cccs1)c1nnnn1C1CCCCC1 (centres undefined),-4,24,39,101*,3,56*
Cc1cccc(NS(=O)(=O)c2cc(C(=O)OCC(=O)Nc3cc(C)on3)ccc2C)c1,-1,9,22,-4,-1,4
NC(=S)N/N=C/c1ccc(-n2nncc2-c2ccc(Cl)cc2)cc1,4,41,-7,·,1,57*
CCOc1ccc(-c2nc(CSCC(=O)NC3CCCc4ccccc43)c(C)o2)cc1 (centres undefined),2,11,2,3,1,38
C/C(NC(=O)c1cccs1)=C1\C(=O)C[C@@H]2[C@H]1C2(C)C,6,-91,·,-2,4,9
c1ccc(Nc2cccc(Nc3ccccc3)c2)cc1,-1,-23,-9,0,3,65*
NC(=S)N/N=C/c1ccc(-c2ccc(Cl)c(Cl)c2)o1,7,-14,11,-6,6,60*
COc1cc2nc(CN(C)Cc3ccc(Cl)cc3)[nH]c(=O)c2cc1OC,-3,22,-18,-9,1,-3
COc1ccc(S(=O)(=O)Nc2ccccc2C)cc1,1,29,21,1,-2,-11
COc1ccccc1C1CC(c2c(-c3ccccc3)c3cc(Cl)ccc3[nH]c2=O)=NN1S(C)(=O)=O (centres undefined),4,37,10,18,-1,·
Cn1nc(-c2ccc(Cl)cc2)c2cc(C(=O)NCCN3CCOCC3)sc21,-3,12,47,4,2,2
O=C(Nc1nnc(-c2ccco2)o1)c1ccc(S(=O)(=O)N2CCCC2)cc1,0,10,21,-2,1,-2
COc1nc(-c2ccccc2Cl)ccc1C#N,0,-1,13,-3,0,0
Cc1cc(C)c2sc(NC(=O)c3ccc([N+](=O)[O-])o3)nc2c1,4,17,92*,3,6,59*
CSc1cccc(CN2CCC(n3nccc3NC(=O)C3CC3)CC2)c1,-9,8,·,·,1,11
Cc1cccc2[nH]c3c(N4CC=C(c5ccc(F)cc5)CC4)ncnc3c12,-3,25,78*,3,1,34

# Screens deposited in PubChem by several laboratories.
